The record followed here is PMC6976987 (Molecular Genetics and Metabolism Reports, 2020).

Series [1] is described as follows: Safety assessments. Conditions: concomitant dosing with eliglustat, N = 33. Format: in vivo, human. A digest of the protocol: (§1)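 Open-label study in healthy adults. Safety was monitored after a single dose (Day 1), during multiple doses alone (Days 2–8), and during co-dosing (Days 9–15 with the CYP3A/P-gp inhibitor; Days 9–18 with the CYP2D6 inhibitor). Measures: treatment-emergent AEs, clinical labs, vital signs, physical exams, 12-lead ECG, 12 h continuous telemetry. An AE counted as treatment-related if possibly, probably or definitely related to study drug.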

Series [2] can be described thus: Safety assessments. Format: in vivo, human. A digest of the protocol:
as §1

For `CC(=O)N1CCN(c2ccc(OCC3COC(Cn4ccnc4)(c4ccc(Cl)cc4Cl)O3)cc2)CC1` (stereo not drawn) [ketoconazole], in “Safety assessments [1]”, the “subjects reporting AEs related to ketoconazole” value is listed as 33.3%.

As for `Fc1ccc([C@@H]2CCNC[C@H]2COc2ccc3c(c2)OCO3)cc1` [paroxetine], the “subjects reporting AEs related to paroxetine” value in “Safety assessments [2]” (concomitant dosing with eliglustat, N = 35) was 71.4%. The “subjects with moderate clinically significant increases in blood pressure” value in “Safety assessments [2]” (concomitant dosing, deemed probably related to paroxetine) is recorded as 17.1%.
